One compound from ChEMBL document CHEMBL1255201, “A novel arylethynyltriazole acyclonucleoside inhibits proliferation of drug-resistant pancreatic cancer cells” (2010) can be followed below.

The subject of the test is MIA PaCa-2. The experiment in a line: Growth inhibition of human MIAPaCa2 cells after 48 hrs by MTT assay. The test is classed as functional. The essentials:
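Cells seeded at 15,000/well, attached overnight, then medium replaced with fresh medium alone (control) or medium containing compound; 48 h at 37 °C, 5% CO2. Viable cells quantified by MTT colorimetric assay.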

As for `Nc1ccn([C@@H]2O[C@H](CO)[C@@H](O)C2(F)F)c(=O)n1` [GEMCITABINE], the “inhibition (INH)” value came to 30%.
